Here are results for eleven compounds from ChEMBL document CHEMBL3112475, “Synthesis of novel ring-A fused hybrids of oleanolic acid with capabilities to arrest cell cycle and induce apoptosis in breast cancer cells” (Eur J Med Chem, 2014).

The source made the active and inactive calls. The rule behind the calls is not given here. Bounds are passed on as bounds.

In one test the test system is MDA-MB-453. Kind of test: Cytotoxicity against human MDA-MB-453 cells after 48 hrs by MTT assay. Format: functional, cell-based. To be noted: MDA-MB-453, 48 h. The procedure, abridged:
(§1)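 1 × 10⁴ cells, counted by trypan blue exclusion, were incubated in 96-well plates with a concentration series for 48 h at 37 °C in DMEM with 10% FBS. MTT reagent (5 mg/ml) was added and absorbance read at 570 nm. IC50 was taken from a plot of % viability versus control against concentration. Compounds were first screened at 100 µM, and only those giving ≥50% cytotoxicity went to dose-response.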

The nature of test [1]: Cytotoxicity against human ME180 cells after 48 hrs by MTT assay. Format: functional, cell-based. The note with it: ME-180, 48 h. The procedure, abridged:
as §1

For the next test, the system named is MDA-MB-231. The test can be described thus: Cytotoxicity against human MDA-MB-231 cells after 48 hrs by MTT assay. Format: functional, cell-based. The note with it: MDA-MB-231, 48 h. In outline: as §1
A further test concerns HeLa. Kind of test: Cytotoxicity against human HeLa cells after 48 hrs by MTT assay. Format: functional, cell-based. In outline:
as §1

Test [2] has as its system MCF7. The test can be described thus: Cytotoxicity against human MCF7 cells after 48 hrs by MTT assay. The note with it: MCF7, 48 h. Format: functional, cell-based. The procedure, abridged:
as §1

For a further test, the system named is HT-29. Kind of test: Cytotoxicity against human HT-29 cells after 48 hrs by MTT assay. To be noted: HT-29, 48 h. Format: functional, cell-based. In outline:
as §1

Another test concerns PC-3. Kind of test: Cytotoxicity against human PC3 cells after 48 hrs by MTT assay. Format: functional, cell-based. To be noted: PC-3, 48 h. The procedure, abridged:
as §1

Test [3] deals with MCF7. Kind of test: Cell cycle arrest in human MCF7 cells assessed as accumulation at G0/G1 phase at 5 uM after 48 hrs by propidium iodide staining (reference value: 69.2%). Format: functional.
Test [4] relates to MCF7. The test can be described thus: Cell cycle arrest in human MCF7 cells assessed as accumulation at S phase at 10 uM after 48 hrs by propidium iodide staining (reference value: 10.2%). Format: functional.
The subject of test [5] is MCF7. The test can be described thus: Induction of morphological change in human MCF7 cells assessed as cell shrinkage at 10 uM after 48 hrs by acridine orange and ethidium bromide staining based fluorescence microscopic analysis. Format: functional. The procedure, abridged: (§2)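 MCF-7 cells were plated at 1 × 10⁶ cells/ml and treated with compound for 48 h. After acridine orange/ethidium bromide dual staining, cells were viewed 30 min later by fluorescence microscopy through a blue filter. Green homogeneous nuclei were scored as intact, condensed or fragmented chromatin as apoptotic, and orange-red nuclei as late apoptotic/necrotic. At least 200 cells were counted in random fields, and each test was done three times.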

The subject of test [6] is MCF7. Kind of test: Induction of apoptosis in human MCF7 cells assessed as increase of late apoptotic/necrotic cells at 10 uM after 48 hrs by acridine orange and ethidium bromide staining based fluorescence microscopic analysis. Format: functional, cell-based. The procedure, abridged:
as §2

Test [7] deals with MCF7. Kind of test: Cell cycle arrest in human MCF7 cells assessed as accumulation at G0/G1 phase at 10 uM after 48 hrs by propidium iodide staining (reference value: 69.2%). Format: functional.
Test [8] deals with MCF7. Kind of test: Cell cycle arrest in human MCF7 cells assessed as accumulation at G2/M phase at 10 uM after 48 hrs by propidium iodide staining (reference value: 14.9%). Format: functional.
In test [9] the test system is MCF7. Kind of test: Ratio of etoposide IC50 to compound IC50 for human MCF7 cells. Format: functional.
For test [10], the system named is MCF7. Kind of test: Cell cycle arrest in human MCF7 cells assessed as accumulation at G2/M phase at 5 uM after 48 hrs by propidium iodide staining (reference value: 14.9%). Format: functional.
Test [11] relates to MCF7. The test can be described thus: Cell cycle arrest in human MCF7 cells assessed as accumulation at S phase at 5 uM after 48 hrs by propidium iodide staining (reference value: 10.2%). Format: functional.
Test [12] concerns MCF7. The test can be described thus: Induction of morphological change in human MCF7 cells assessed as chromatin condensation with destructive fragmentation of nucleus at 10 uM after 48 hrs by acridine orange and ethidium bromide staining based fluorescence microscopic analysis. Format: functional, cell-based. The procedure, abridged: as §2
The subject of test [13] is MCF7. The test can be described thus: Induction of morphological change in human MCF7 cells assessed as membrane blebbing at 10 uM after 48 hrs by acridine orange and ethidium bromide staining based fluorescence microscopic analysis. Format: functional, cell-based. The procedure, abridged:
as §2

Test [14] deals with MCF7. Kind of test: Induction of apoptosis in human MCF7 cells assessed as increase of early apoptotic cells at 5 uM after 48 hrs by acridine orange and ethidium bromide staining based fluorescence microscopic analysis. Format: functional, cell-based. The procedure, abridged: as §2

In the case of `COC(=O)[C@]12CCC(C)(C)C[C@H]1C1=CC[C@@H]3[C@@]4(C)Cc5c(-c6ccccc6)nc(=O)[nH]c5C(C)(C)[C@@H]4CC[C@@]3(C)[C@]1(C)CC2`, the IC50 was 96.7 µM in the test on MDA-MB-453; more than 100 µM in test [1]; more than 100 µM with MDA-MB-231; more than 100 µM in the test on HeLa; 78.9 µM with MCF7 [2]; more than 100 µM in the test on HT-29. In the test on PC-3, the IC50 amounted to 87.4 µM.

For the compound `COC(=O)[C@]12CCC(C)(C)C[C@H]1C1=CC[C@@H]3[C@@]4(C)C/C(=C\c5ccccc5)C(=O)C(C)(C)[C@@H]4CC[C@@]3(C)[C@]1(C)CC2`, the IC50 was more than 100 µM in the test on MDA-MB-453; more than 100 µM in test [1]; more than 100 µM in the test with MDA-MB-231; more than 100 µM with HeLa; 71.7 µM in the test on MCF7 [2]; more than 100 µM in the test with HT-29. The same compound registered a half-inhibitory concentration (IC50) in the test with PC-3 of more than 100 µM.

On to `COC(=O)[C@]12CCC(C)(C)C[C@H]1C1=CC[C@@H]3[C@@]4(C)C[C@@H]5C(=NN[C@H]5c5ccccc5)C(C)(C)[C@@H]4CC[C@@]3(C)[C@]1(C)CC2`, for which the concentration for half-maximal inhibition (IC50) in the test with MDA-MB-453 was more than 100 µM; in test [1], more than 100 µM; in the test on MDA-MB-231, more than 100 µM; in the test on HeLa, more than 100 µM; with MCF7 [2] it was 96.6 µM; in the test with HT-29, more than 100 µM. Moreover, in the test on PC-3, the IC50 was more than 100 µM.

As for `COC(=O)[C@]12CCC(C)(C)C[C@H]1C1=CC[C@@H]3[C@@]4(C)Cc5c(nn(-c6ccccc6)c5-c5ccccc5)C(C)(C)[C@@H]4CC[C@@]3(C)[C@]1(C)CC2`, the IC50 (in the test on MDA-MB-453; in [1]; with MDA-MB-231; with HeLa; in the test on MCF7 [2]; with HT-29) was more than 100 µM each time. Further, the 50% inhibitory concentration (IC50) with PC-3 was more than 100 µM.

For `COC(=O)[C@]12CCC(C)(C)C[C@H]1C1=CC[C@@H]3[C@@]4(C)Cc5c(-c6ccccc6)nc(N)nc5C(C)(C)[C@@H]4CC[C@@]3(C)[C@]1(C)CC2`, the Activity with MCF7 [3] amounted to 62.4%; in the test on MCF7 [4] it was 19.8%; in the test on MCF7 [7], 59.4%; in the test on MCF7 [8], 14.2%; with MCF7 [10] it was 17.8%; in the test with MCF7 [11] it was 13%. In addition, the outcome with MCF7 [5], in the test on MCF7 [6], in the test with MCF7 [12], with MCF7 [13] and in the test with MCF7 [14] was Active. For the same compound, the IC50 worked out at 12.6 µM in the test on MDA-MB-453; 16.7 µM in [1]; 16.3 µM with MDA-MB-231; 45.1 µM with HeLa; 10.6 µM in the test with MCF7 [2]; 30.7 µM in the test on HT-29. Inhibition with PC-3 was half-maximal at 75.3 µM (IC50). For the same compound, in the test with MCF7 [9], the “Ratio IC50” value is on record as 2.

As for `COc1cccc2c1C(=O)c1c(O)c3c(c(O)c1C2=O)C[C@@](O)(C(=O)CO)C[C@@H]3O[C@H]1C[C@H](N)[C@H](O)[C@H](C)O1` [DOXORUBICIN], the IC50 in the test with MDA-MB-453 came to 1.99 µM; in test [1], 0.39 µM; in the test with HeLa, 0.36 µM; in the test with PC-3, 0.19 µM.

Regarding `COC(=O)[C@]12CCC(C)(C)C[C@H]1C1=CC[C@@H]3[C@@]4(C)Cc5c(noc5-c5ccccc5)C(C)(C)[C@@H]4CC[C@@]3(C)[C@]1(C)CC2`, the IC50 with MDA-MB-453 was more than 100 µM; in test [1] it was more than 100 µM; in the test on MDA-MB-231, more than 100 µM; in the test on HeLa, more than 100 µM; with MCF7 [2] it was 88.2 µM; in the test on HT-29 it was more than 100 µM. In the test with PC-3, this compound had an IC50 of more than 100 µM.

On to `COc1cc([C@@H]2c3cc4c(cc3[C@@H](O[C@@H]3O[C@@H]5CO[C@@H](C)O[C@H]5[C@H](O)[C@H]3O)[C@H]3COC(=O)[C@H]23)OCO4)cc(OC)c1O` [ETOPOSIDE], for which the IC50 in test [1] stood at 8.9 µM; in the test with MDA-MB-231, 24.2 µM; in the test on HeLa, 4.71 µM; with MCF7 [2], 23.9 µM; in the test on HT-29, 21.4 µM; with PC-3, 14.4 µM.

With `CC1(C)CC[C@]2(C(=O)O)CC[C@]3(C)C(=CC[C@@H]4[C@@]5(C)CC[C@H](O)C(C)(C)[C@@H]5CC[C@]43C)[C@@H]2C1` [OLEANOLIC_ACID], the IC50 (in the test on MDA-MB-453; in test [1]; in the test with MDA-MB-231; in the test on HeLa; with MCF7 [2]; in the test with HT-29) was more than 100 µM throughout. The same compound returned an IC50 in the test on PC-3 of more than 100 µM.

For the compound `COC(=O)[C@]12CCC(C)(C)C[C@H]1C1=CC[C@@H]3[C@@]4(C)Cc5c(-c6ccccc6)nc(=S)[nH]c5C(C)(C)[C@@H]4CC[C@@]3(C)[C@]1(C)CC2`, the IC50 in the test on MDA-MB-453 is 40.6 µM; in test [1], more than 100 µM; in the test on MDA-MB-231, 75.5 µM; in the test with HeLa, 75.4 µM; in the test with MCF7 [2], 30.9 µM; with HT-29 it was 69 µM. Also, the half-inhibitory concentration (IC50) in the test with PC-3 is more than 100 µM.

As to `COC(=O)[C@]12CCC(C)(C)C[C@H]1C1=CC[C@@H]3[C@@]4(C)CCC(=O)C(C)(C)[C@@H]4CC[C@@]3(C)[C@]1(C)CC2`, the IC50 in the test with MDA-MB-453 is more than 100 µM; in [1], more than 100 µM; in the test on MDA-MB-231, more than 100 µM; in the test on HeLa, more than 100 µM; with MCF7 [2], 78.7 µM; in the test with HT-29 it was more than 100 µM. Also, in the test on PC-3, the IC50 was more than 100 µM.
